# Most compounds without a hit are left out; they make up all but 3% or so of the library.
# 5HT1E ag: agonists of human 5-HT1E serotonin receptor | P28566 | CHO 5-HT1E Ga15 NFAT-bla reporter, FRET; 0% DMSO wells, 100% control agonist wells | activation, % at 6 µM | 65,000 compounds, 0.69% hits;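 active means activation above a set limit, the screen-wide mean activation plus 3 SD, cut at about 8.5% in these data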;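 further: 100% = positive control agonist at 1 µM giving full maximal response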
# 5HT1a ag: 5-HT1a (human) receptor agonism | P08908 | CHO 5-HT1a Ga15 NFAT-bla reporter, FRET ratio; 0% basal, 100% maximal reference agonist | activation, % at 10 µM | 65,000 compounds, 0.56% hits;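 active means activation above the screen-wide mean activation plus 3 SD, cut at about 19% in these data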;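 further: 0% = DMSO wells and 100% = 5-CT at EC100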
# Target sequence (P08908 whole entry, looked up): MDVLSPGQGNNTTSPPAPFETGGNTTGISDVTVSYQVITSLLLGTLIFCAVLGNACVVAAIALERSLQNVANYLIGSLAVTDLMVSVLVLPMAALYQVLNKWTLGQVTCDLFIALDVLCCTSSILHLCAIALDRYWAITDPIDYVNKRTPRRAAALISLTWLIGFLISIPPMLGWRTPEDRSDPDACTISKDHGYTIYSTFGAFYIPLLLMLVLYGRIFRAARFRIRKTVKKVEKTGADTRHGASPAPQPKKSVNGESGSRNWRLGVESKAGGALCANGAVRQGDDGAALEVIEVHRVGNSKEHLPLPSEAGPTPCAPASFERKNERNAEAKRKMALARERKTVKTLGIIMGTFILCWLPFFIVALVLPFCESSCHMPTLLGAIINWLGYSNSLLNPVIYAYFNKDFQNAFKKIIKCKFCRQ
# S1P1 ag pot: activates or potentiates agonism at human S1P1 receptor. AID 449. S1P1 CRE-bla cells, forskolin, beta-lactamase FRET, potentiator mode; S1P1 agonist co-added at EC20, 2 nM; 100% = saturating reference agonist, 0% = basal. activation, % at 9.5 µM. 56,000 compounds, 0.57% hits. P21453;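 active means activation above a cutoff set at the mean activation of all tested compounds plus 3 SD, cut at about 54% in these data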;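 further: forskolin at 4 µM as EC80 and the EC20 agonist is SEW2871; 100% = SEW2871 at its EC100 plus forskolin at EC80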
# S1P3 agonist: agonists of human S1P3 receptor; S1P3 NFAT-BLA reporter cells, agonism, FRET ratio; relative to 1 µM S1P, basal subtracted; activation, % at 4.5 µM; 60,000 compounds, 0.1% hits; AID 373;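 active means activation above the screen-wide mean plus 3 SD, cut at about 4.5% in these data, passing the limit was not always enough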
#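 Assay system: stable CHO line with human S1P3, Gα16, NFAT-BLA reporter; Detection: FRET β-lactamase substrate fluorescence, excitation 405 nm, 460/535 nm emission ratio, background-subtracted; Read-out: percent activation versus median 1 µM S1P response, basal-subtracted, per plate; Incubation: cells plated overnight, compound 4 h 37 °C, substrate 2 h RT.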
# 5-HT1A blocker: blocks the human serotonin 5-HT1a receptor. P08908. CHO 5-HT1a Ga15 NFAT-bla reporter, antagonist mode. inhibition, % at 10 µM. 62,000 compounds, 0.68% hits;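 active means inhibition above the mean of all tested compounds plus 3 SD, cut at about 43% in these data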;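 further: receptor stimulated by 5-CT agonist at 100 nM near EC80; beta-lactamase reporter measured by ratiometric fluorescence of a cleavable substrate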
# HTR1E antagonist: antagonists of human 5-HT1E serotonin receptor. P28566. CHO 5-HT1E Ga15 NFAT-bla reporter, FRET, antagonist. inhibition, % at 6 µM. 65,000 compounds, 0.99% hits;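 active means inhibition above a set limit, the mean inhibition across every tested compound plus 3 SD, cut at about 29% in these data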;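 further: signal is the 460 over 535 nm emission ratio of beta-lactamase substrate; 0% = agonist plus DMSO wells and 100% = wells without agonist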
# An asterisk follows results filed as active; . = not tested or not shown.
SMILES,5HT1E ag,5HT1a ag,S1P1 ag pot,S1P3 agonist,5-HT1A blocker,HTR1E antagonist
CCOC(=O)c1c(-c2ccc(C)o2)csc1N,0,-5,-9,-1,10,-12
O=C(CN1CCN(c2nc(-c3ccccc3)cs2)CC1)Nc1ccc2c(c1)OCO2,0,1,29,1,2,2
COCCNC(=O)CN(C(=O)Cn1nnc2ccccc21)c1ccccc1,-1,-3,5,-1,7,9
CSc1ccccc1NS(=O)(=O)c1ccc2c(c1)OCCO2,0,-3,-14,-1,4,3
Brc1ccc2[nH]c3nc(SCCN4CCOCC4)nnc3c2c1,0,0,-67,1,3,36*
CC(=O)NCc1ccc(C(=O)CSc2nnc(-c3ccncc3)n2Cc2ccccc2)o1,12*,0,-15,1,-2,1
CN(C)CCCN1c2ccccc2CCc2ccc(Cl)cc21,10*,-1,-16,8,.,5
CCOC(=O)C1=C(N)n2c(s/c(=C\c3cccs3)c2=O)=C(C(=O)OCC)C1c1cccs1 (centres undefined),0,-2,-3,0,15,12
COC(=O)c1cc(CSc2nnc(-c3ccccc3)c(-c3ccccc3)n2)oc1C,0,-2,96*,4,8,9
Cc1ccc(OCCn2cc(/C(N)=N/O)c3ccccc32)cc1C,1,4,68*,-1,42,36*
O=S(=O)(NCc1ccncc1)c1ccc(Br)s1,0,0,110*,-1,11,9
O=C(Nc1nc(-c2ccccn2)cs1)c1ccc(Cl)s1,1,-2,50,-2,28,44*
CCN1C(=O)c2ccccc2S(=O)c2ccc(C(=O)NCCCN3CCCC3=O)cc21 (centres undefined),-1,0,-6,0,9,30*
CC(C)(C)c1ccccc1NC(=O)c1ccco1,0,-3,-22,-1,2,1
CCN(CC)CCOc1cccc(C(C)C)c1,13*,-1,-13,0,6,4
CCOC(=O)COc1cccc2c(=O)n(CC(=O)NCc3ccc4c(c3)OCO4)ccc12,1,2,16,0,6,47*
Cc1cccc(C)c1-n1nnnc1S(=O)(=O)Cc1ccccc1Cl,0,-4,.,0,15,13
CCCn1c(SCC(=O)NCCc2ccc(Cl)cc2Cl)n[nH]c1=O,0,-2,-14,0,-6,-10
COc1ccc(C(=O)N2c3cc4c(cc3C(C)=CC2(C)C)OCO4)cc1,-1,-1,40,-1,54*,5
O=C(CN1C(=O)CSC1=O)Nc1ccccc1N1CCOCC1,10*,-4,2,-1,8,8
O=C(NCc1ccco1)c1cccc2c1C(=O)N(C1CCCCC1)C2,1,2,-2,-2,14,30*
Cc1nc(NC(=O)CSc2nnnn2Cc2ccccc2)sc1C,0,-1,-5,0,-11,-12
Cn1c(C(=O)NCCCN2CCN(c3ccccc3F)CC2)cc2c(=O)[nH]c3ccccc3c21,25*,18,-24,-1,75*,4
CC1=C(C(=O)OC2CCCCC2)C(c2ccco2)C2=C(CC(C)(C)CC2=O)N1 (centres undefined),0,0,.,-1,23,44*
Cc1ccc(Nc2nc(N)nc(CN3CCN(C)CC3)n2)cc1C,0,1,-21,0,1,5
SMILES,5HT1E ag,5HT1a ag,S1P1 ag pot,S1P3 agonist,5-HT1A blocker,HTR1E antagonist
NC(=O)CN1CCN(c2ccccc2F)CC1,0,-3,-28,-1,-3,7
c1ccc(-c2nnc(-c3ccccn3)nn2)nc1,0,-1,.,.,6,-5
CN(C)c1ccc(/C=N/n2ncc3ccccc32)cc1,3,24*,.,.,-18,6
Cc1ccc2c(c1)c1c(n2CC(O)Cn2c(C)nc3ccccc32)C(=O)CCC1 (centres undefined),0,73*,-28,-2,29,-9
CN(C)CC(C(=O)c1ccccc1)c1ccccc1 (centres undefined),0,-5,82,-1,76*,74*
COc1ccccc1N1CCN(CC(=O)Nc2cc(F)ccc2C)CC1,-1,0,.,.,43*,-10
O=C(CN1C(=O)NC2(CCCc3ccccc32)C1=O)N1CCc2ccccc2C1 (centres undefined),0,0,2,-1,-4,5
CN(C)c1ccc(C2C=C(c3ccc(Cl)cc3OC(F)F)Nc3ncnn32)cc1 (centres undefined),5,28*,-33,1,2,24
Cc1ccc2oc(=O)c3cnn(CC(=O)N(CCCN4CCOCC4)Cc4ccco4)c3c2c1,0,-3,-1,0,3,-6
S=C(c1ccc(-c2ccccc2Cl)o1)N1CCOCC1,0,0,-11,-1,-5,1
COc1ccc(-c2nnc3n2N=C(c2ccccc2)CS3)cc1OC,0,-2,-19,-1,9,12
CC12CCC(C(=O)N3CCc4ccccc43)(CC1=O)C2(C)C (centres undefined),-1,-1,6,-1,9,8
O=C(Nc1nccs1)c1ccc(S(=O)(=O)NCC2CCCCC2)cc1,0,-1,53*,-1,-5,8
C=C(C)CSc1nnc(-c2ccccc2)n1N,42*,1,.,-2,0,-4
COc1ccc(-c2cc(CCCC(=O)NCCc3ccc(OC)cc3OC)no2)cc1,12*,-1,18,0,14,6
CCOC(=O)c1oc2cccc(OCC(O)CNC(C)C)c2c1C (centres undefined),1,2,-18,1,5,-5
c1ccc(N2CCN(c3ncnc4c3oc3ccccc34)CC2)cc1,1,-1,61*,-1,-9,7
CC(=O)c1cccc(-n2nnnc2SCC(=O)Nc2cccc(NC(=O)c3ccco3)c2)c1,-1,-3,9,-1,8,1
CCc1nc(SCCO)c2oc3ccccc3c2n1,0,1,-64,-1,9,33*
CCc1ccccc1-n1c(SCC(=O)NC)nnc1-c1cccnc1,-2,-4,-7,0,3,2
